From ChEMBL document CHEMBL4616671, “Identification of N-Phenyl-7H-pyrrolo[2,3-d]pyrimidin-4-amine Derivatives as Novel, Potent, and Selective NF-κB Inducing Kinase (NIK) Inhibitors for the Treatment of Psoriasis” (J Med Chem, 2020)
The source made the active and inactive calls. No cut-off for these calls is given here.

Key:
[1] = Intrinsic clearance in human liver microsomes assessed per mg of protein incubated for 10 mins followed by potassium phosphate buffer addition and measured after 5 to 60 mins by LC-MS/MS analysis; format: ADME, Microsome; details: read-out: CLH
Outline: (§1)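 Rat, dog, monkey or human liver microsomes pre-incubated with compound at 37 °C for 10 min; reaction started after pre-warming and stopped at 5, 15, 30, 60 min with chilled quench containing tolbutamide and labetalol. No-cofactor control in 100 mM potassium phosphate for 60 min. LC-MS/MS analysis; first-order fit: k = −slope, T1/2 = 0.693/k, CLint = k/microsomal protein concentration.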

Activated CDC42 kinase 1 = Activated CDC42 kinase 1 (Homo sapiens, UniProt Q07912); assay: Inhibition of human ACK1 using [EAIYAAPFAKKK] as substrate in presence of [gamma33P]ATP by hotspot assay
Sequence of Activated CDC42 kinase 1 (Q07912 whole entry): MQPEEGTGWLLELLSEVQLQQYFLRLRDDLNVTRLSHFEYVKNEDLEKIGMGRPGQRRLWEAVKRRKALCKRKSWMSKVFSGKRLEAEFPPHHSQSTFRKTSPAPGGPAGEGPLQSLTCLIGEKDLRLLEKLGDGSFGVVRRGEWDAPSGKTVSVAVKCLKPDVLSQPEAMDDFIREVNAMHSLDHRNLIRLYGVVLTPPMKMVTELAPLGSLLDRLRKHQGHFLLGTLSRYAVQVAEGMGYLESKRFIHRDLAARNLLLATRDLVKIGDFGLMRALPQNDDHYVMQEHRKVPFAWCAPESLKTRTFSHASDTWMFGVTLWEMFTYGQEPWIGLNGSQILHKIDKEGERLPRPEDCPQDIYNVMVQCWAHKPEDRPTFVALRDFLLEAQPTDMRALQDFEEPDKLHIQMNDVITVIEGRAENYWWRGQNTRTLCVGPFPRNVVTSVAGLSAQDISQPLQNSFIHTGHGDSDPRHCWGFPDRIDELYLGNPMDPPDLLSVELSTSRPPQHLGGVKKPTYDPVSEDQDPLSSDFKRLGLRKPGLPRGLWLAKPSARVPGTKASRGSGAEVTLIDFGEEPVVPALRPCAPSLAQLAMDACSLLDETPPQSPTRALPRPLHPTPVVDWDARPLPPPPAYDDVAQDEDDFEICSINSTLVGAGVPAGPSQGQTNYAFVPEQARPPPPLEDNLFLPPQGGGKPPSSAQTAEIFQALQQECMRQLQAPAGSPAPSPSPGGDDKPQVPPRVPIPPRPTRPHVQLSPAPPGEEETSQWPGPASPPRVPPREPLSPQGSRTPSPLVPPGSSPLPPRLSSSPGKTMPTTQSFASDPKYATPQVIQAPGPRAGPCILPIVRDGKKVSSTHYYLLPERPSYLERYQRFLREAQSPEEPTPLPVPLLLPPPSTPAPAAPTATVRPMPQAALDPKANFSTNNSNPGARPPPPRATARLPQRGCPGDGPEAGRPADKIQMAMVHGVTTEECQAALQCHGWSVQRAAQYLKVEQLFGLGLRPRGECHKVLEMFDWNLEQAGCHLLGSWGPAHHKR

[2] = target: Tyrosine-protein kinase JAK1 (Homo sapiens, UniProt P23458); assay: Inhibition of human JAK1 using poly[Glu:Tyr] (4:1) as substrate in presence of [gamma33P]ATP by hotspot assay
Sequence of Tyrosine-protein kinase JAK1 (P23458 whole entry): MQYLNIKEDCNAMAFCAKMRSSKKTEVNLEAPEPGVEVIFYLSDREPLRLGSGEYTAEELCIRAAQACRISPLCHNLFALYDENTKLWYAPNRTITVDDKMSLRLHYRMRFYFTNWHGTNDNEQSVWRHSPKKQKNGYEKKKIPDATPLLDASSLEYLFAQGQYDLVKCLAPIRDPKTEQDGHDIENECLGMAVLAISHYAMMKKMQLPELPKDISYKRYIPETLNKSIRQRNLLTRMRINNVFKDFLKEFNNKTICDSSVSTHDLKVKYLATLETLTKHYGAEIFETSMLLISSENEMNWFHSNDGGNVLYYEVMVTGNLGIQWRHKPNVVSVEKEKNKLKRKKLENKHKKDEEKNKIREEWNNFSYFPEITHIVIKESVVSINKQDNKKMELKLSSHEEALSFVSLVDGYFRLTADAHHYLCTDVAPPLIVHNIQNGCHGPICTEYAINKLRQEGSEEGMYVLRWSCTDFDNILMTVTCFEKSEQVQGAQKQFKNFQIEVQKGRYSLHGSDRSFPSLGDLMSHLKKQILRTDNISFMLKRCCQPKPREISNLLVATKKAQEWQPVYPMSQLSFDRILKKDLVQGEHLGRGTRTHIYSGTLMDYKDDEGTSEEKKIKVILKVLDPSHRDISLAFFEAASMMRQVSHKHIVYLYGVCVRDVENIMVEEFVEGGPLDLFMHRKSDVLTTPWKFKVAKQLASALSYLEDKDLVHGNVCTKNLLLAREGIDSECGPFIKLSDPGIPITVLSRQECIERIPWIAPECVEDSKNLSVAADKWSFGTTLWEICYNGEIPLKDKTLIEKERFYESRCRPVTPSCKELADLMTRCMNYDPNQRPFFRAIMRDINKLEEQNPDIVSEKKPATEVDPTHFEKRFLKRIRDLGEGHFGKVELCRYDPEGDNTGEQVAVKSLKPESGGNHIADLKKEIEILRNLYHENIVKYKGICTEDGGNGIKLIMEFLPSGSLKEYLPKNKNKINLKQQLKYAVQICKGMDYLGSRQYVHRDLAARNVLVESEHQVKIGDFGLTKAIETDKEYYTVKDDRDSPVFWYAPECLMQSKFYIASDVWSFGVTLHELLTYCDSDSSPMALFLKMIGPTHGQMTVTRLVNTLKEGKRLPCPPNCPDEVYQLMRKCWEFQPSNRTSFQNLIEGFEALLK

Homo sapiens [3] = species on record: Homo sapiens; assay: Selectivity ratio of IC50 for human LRRK2 to IC50 for human NIK
Homo sapiens [4] = species on record: Homo sapiens; assay: Selectivity ratio of IC50 for human JAK1 to IC50 for human NIK
T-cell = assay: Growth inhibition of mouse T cells at 10 uM after 48 hrs by CCK8 assay; format: cell-based
Outline: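 Unstimulated mouse splenic T cells exposed to compound at 10 µM. Growth read by CCK-8 absorbance; […]. Mean ± SD, three independent experiments.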

[5] = Elimination half life in human liver microsomes incubated for 10 mins followed by potassium phosphate buffer addition and measured after 5 to 60 mins by LC-MS/MS analysis; format: ADME, Microsome; details: read-out: beta t1/2; outline: as §1
[6] = Elimination half life in dog liver microsomes incubated for 10 mins followed by potassium phosphate buffer addition and measured after 5 to 60 mins by LC-MS/MS analysis; format: ADME, Canis lupus familiaris, Microsome; details: read-out: beta t1/2; outline: as §1
[7] = Intrinsic clearance in monkey liver microsomes assessed as per mg of protein incubated for 10 mins followed by potassium phosphate buffer addition and measured after 5 to 60 mins by LC-MS/MS analysis; format: ADME, Macaca mulatta, Microsome; details: rhesus monkey, read-out: CLH; outline: as §1
[8] = Intrinsic clearance in rat liver microsomes assessed as per mg of protein incubated for 10 mins followed by potassium phosphate buffer addition and measured after 5 to 60 mins by LC-MS/MS analysis; format: ADME, Microsome; details: read-out: CLH; outline: as §1
[9] = Intrinsic hepatic clearance in rat; format: ADME; details: in vivo
Outline: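 Scaled from microsomal intrinsic clearance: CLint,in vitro × microsomal protein per g liver × liver weight per kg body weight.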

[10] = Half life in Sprague-Dawley rat at 1 mg/kg, iv administered as single bolus dose by LC-MS/MS analysis; format: ADME, organism-based; details: in vivo
[11] = Cmax in Sprague-Dawley rat at 10 mg/kg, po administered via gavage measured at 0.833 hrs by LC-MS/MS analysis; format: ADME, organism-based; parameters: dose 10 mg/kg, route oral; details: in vivo
[12] = Tmax in Sprague-Dawley rat at 10 mg/kg, po administered via gavage by LC-MS/MS analysis; format: ADME, organism-based; details: in vivo
Outline: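 SD rats, 3 per group. Single IV bolus at 1 mg/kg in DMSO:PEG200:saline 20:20:60 (0.2 mg/mL), or oral gavage at 10 mg/kg as suspension in 0.5% CMC-Na/0.2% Tween 80 (1 mg/mL). Plasma protein-precipitated with acetonitrile containing internal standards, then quantified by LC-MS/MS. Parameters derived by noncompartmental analysis. Mean ± SD.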

[13] = target: Mitogen-activated protein kinase kinase kinase 14 (Homo sapiens, UniProt Q99558); assay: Inhibition of NIK in human BEAS2B cells assessed as reduction in LPS-induced IL-6 level preincubated for 8 hrs followed by LPS stimulation and measured after 24 hrs by ELISA; format: cell-based
Sequence of Mitogen-activated protein kinase kinase kinase 14 (Q99558 whole entry, looked up): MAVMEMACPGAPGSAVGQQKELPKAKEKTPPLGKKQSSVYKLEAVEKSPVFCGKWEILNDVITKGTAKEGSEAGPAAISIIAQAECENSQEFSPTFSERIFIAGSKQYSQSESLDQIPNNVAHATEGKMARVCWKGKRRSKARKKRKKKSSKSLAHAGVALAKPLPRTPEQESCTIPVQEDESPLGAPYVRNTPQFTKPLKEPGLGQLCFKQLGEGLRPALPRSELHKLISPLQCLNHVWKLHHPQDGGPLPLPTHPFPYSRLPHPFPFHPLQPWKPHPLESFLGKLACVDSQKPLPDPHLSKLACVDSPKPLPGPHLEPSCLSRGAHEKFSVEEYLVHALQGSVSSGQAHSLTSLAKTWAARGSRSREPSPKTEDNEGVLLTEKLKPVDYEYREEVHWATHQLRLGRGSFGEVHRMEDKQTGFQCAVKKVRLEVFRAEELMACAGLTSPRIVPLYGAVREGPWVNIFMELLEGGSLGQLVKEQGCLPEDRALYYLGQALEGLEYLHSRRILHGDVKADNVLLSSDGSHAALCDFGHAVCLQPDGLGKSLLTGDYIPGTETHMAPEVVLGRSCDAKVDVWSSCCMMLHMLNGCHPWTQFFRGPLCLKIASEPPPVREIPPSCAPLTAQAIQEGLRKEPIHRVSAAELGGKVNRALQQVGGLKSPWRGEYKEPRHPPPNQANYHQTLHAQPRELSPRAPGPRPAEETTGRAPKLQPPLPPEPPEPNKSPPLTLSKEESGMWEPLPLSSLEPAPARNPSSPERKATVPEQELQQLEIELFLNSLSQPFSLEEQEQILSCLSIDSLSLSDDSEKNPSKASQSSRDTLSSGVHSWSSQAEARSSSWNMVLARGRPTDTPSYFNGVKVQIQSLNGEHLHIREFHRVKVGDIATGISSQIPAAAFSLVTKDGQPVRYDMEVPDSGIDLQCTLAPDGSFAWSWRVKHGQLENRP
Outline: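 BEAS-2B cells were grown in DMEM with 10% FBS, seeded at 5000 cells/well, and cultured 24 h at 37 °C in 5% CO2. Compounds were given at 7 concentrations from 10 μM to 0.014 μM (3 replicate wells), with dexamethasone as positive control. After 8 h, LPS (20 μg/mL solution) was added for 24 h. Supernatant IL-6 was read by human IL-6 ELISA; two biological replicates.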

J774 = assay: Antiinflammatory activity in mouse J774 cells assessed as reduction in LPS-induced IL-1 beta mRNA level by SYBR green dye-based quantitative PCR analysis; format: functional, cell-based
Outline: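 LPS-stimulated J774 macrophages; mRNA quantified by qPCR using 4 µL cDNA plus 16 µL master mix per reaction. Mean ± SD of three biological replicates; significance by two-tailed Student's t-test against the model group.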

Mus musculus [14] = assay: Suppression of IMQ-induced epidermal acanthosis in ig dosed C57 mouse model of psoriasis assessed as reduction in epidermal thickness administered once daily starting from day 3 post IMQ-challenge and measured 2 days post-last dose of IMQ by hematoxylin-eosin staining based confocal laser scanning microscopy; format: functional, organism-based
Outline: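 IMQ-induced C57 mice (5% cream 7 days; 60 or 120 mg/kg i.g. daily from day 3, n = 6). Formalin-fixed, paraffin-embedded back skin cut at 3 µm and H&E stained. Epidermal thickness measured in six randomly chosen fields; blind evaluation by two pathologists.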

Mus musculus [15] = assay: Suppression of IMQ-induced psoriasis in C57 mouse assessed as reduction in spleen index at 60 mg/kg, ig administered once daily starting from day 3 post IMQ-challenge and measured 2 days post-last dose of IMQ; format: functional, organism-based
Outline: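 IMQ-induced C57 mice (5% cream daily 7 days; i.g. daily from day 3 at the stated dose, n = 6). Spleen weighed per mouse at end of study.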

Mus musculus [16] = assay: Suppression of IMQ-induced psoriasis in ig dosed C57 mouse assessed as reduction in serum IL-17A level administered once daily starting from day 3 post IMQ-challenge and measured 2 days post-last dose of IMQ by ELISA; format: functional, organism-based
Outline: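 IMQ-induced C57 mice (5% cream 7 days; 60 or 120 mg/kg i.g. daily from day 3). Blood collected at end of dosing, held 12 h at 4 °C, centrifuged; serum IL-17A by ELISA. Mean ± SEM.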

Mus musculus [17] = assay: Suppression of IMQ-induced psoriasis in C57 mouse assessed as reduction in macrophage infiltration in back skin tissue at 60 to 120 mg/kg, ig administered starting from day 3 post IMQ-challenge and measured 2 days post-last dose of IMQ by F4/80 immunofluorescence staining based assay; format: functional, organism-based
Outline: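 IMQ-induced C57 mice (5% cream 7 days; 60 or 120 mg/kg i.g. daily from day 3). Frozen back-skin sections, 6 µm, stained with F4/80 antibody, DAPI counterstain, and imaged by confocal microscopy. Significance by two-tailed t-test.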

[18] = target: Mitogen-activated protein kinase kinase kinase 14 (Mus musculus) (UniProt Q9WUL6); assay: In vivo inhibition of NIK in C57 mouse model of IMQ-induced psoriasis assessed as reduction in NF-kappaB signalling in back skin by measuring decrease in mRNA IL-12 level at 60 to 120 mg/kg, po administered starting from day 3 post IMQ-challenge and measured 2 days post-last dose of IMQ by qPCR analysis; format: functional, organism-based
Sequence of Mitogen-activated protein kinase kinase kinase 14 (Mus musculus) (Q9WUL6 whole entry): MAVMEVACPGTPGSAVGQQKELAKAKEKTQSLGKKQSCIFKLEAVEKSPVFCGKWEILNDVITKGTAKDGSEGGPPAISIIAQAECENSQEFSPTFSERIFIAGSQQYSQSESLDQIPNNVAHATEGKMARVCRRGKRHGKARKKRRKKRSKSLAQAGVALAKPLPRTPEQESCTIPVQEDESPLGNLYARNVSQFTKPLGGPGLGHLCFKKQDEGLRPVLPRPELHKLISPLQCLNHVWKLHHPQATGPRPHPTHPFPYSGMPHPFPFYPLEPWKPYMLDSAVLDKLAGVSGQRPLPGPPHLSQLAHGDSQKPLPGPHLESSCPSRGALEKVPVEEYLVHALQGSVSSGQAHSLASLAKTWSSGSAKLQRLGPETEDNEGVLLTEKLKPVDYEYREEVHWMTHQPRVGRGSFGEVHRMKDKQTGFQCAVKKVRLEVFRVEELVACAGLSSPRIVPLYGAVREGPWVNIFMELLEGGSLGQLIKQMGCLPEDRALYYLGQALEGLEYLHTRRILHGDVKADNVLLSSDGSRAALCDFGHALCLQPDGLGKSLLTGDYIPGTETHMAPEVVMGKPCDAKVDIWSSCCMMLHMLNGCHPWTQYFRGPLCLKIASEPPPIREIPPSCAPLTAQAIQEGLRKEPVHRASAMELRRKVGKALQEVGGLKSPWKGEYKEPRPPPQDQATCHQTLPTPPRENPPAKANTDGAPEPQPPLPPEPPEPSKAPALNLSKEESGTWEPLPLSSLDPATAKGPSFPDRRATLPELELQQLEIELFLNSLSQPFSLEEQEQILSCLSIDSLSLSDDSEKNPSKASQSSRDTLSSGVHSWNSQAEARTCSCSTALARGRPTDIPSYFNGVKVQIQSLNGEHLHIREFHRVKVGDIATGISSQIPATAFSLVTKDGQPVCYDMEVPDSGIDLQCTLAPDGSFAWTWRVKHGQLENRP
Outline: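 C57 mice had 5% imiquimod cream applied to the back skin once daily for seven consecutive days. Oral gavage dosing at 60 or 120 mg/kg once daily started on day 3 and continued to the end, with n = 6 per group alongside normal and IMQ-only model groups. Back-skin mRNA was quantified by qPCR.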

## CC(O)(C#Cc1ccc(N2CCOCC2)c(Nc2ncnc3[nH]ccc23)c1)c1nccs1 (racemic)
[1]
  microsomal CLint: 32.4 µL/min/mg
Activated CDC42 kinase 1
  IC50: 192 nM
[2]
  IC50: 183 nM
Homo sapiens [3]
  Ratio IC50: 4 to 20
Homo sapiens [4]
  Ratio IC50: 4 to 20
T-cell
  Activity: Non-Toxic
[5]
  half-life: 42.9 min
[6]
  half-life: 32.4 min
[7]
  microsomal CLint: 76.8 µL/min/mg
[8]
  microsomal CLint: 45 µL/min/mg
[9]
  CLH: 81 mL/min/kg
[10]
  half-life: 56.6 min
[11]
  Cmax: 772 ng/mL
[12]
  Tmax: 50 min
[13]
  inhibition: Dose-dependent effect
J774
  Activity: Active
Mus musculus [14]
  inhibition: Dose-dependent effect
Mus musculus [15]
  inhibition: Active
Mus musculus [16]
  inhibition: Dose-dependent effect
Mus musculus [17]
  inhibition: Active
[18]
  inhibition: Active
